NPY-Y1 PAM-ag = potentiates or activates human NPY-Y1 receptor; P25929; 220,000 compounds, 0.37% hits; NPY-Y1 expressing cells, potentiator/agonist activation; activation, % at 3.6 µM; in the data active = activation above about 33%, passing the limit was not always enough;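 note: cells stimulated with NPY at EC10 then isoproterenol at EC100; 0% = low agonist plus stimulus and 100% = saturating agonist plus stimulus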
NPY Y1 blocker = antagonists of human neuropeptide Y receptor Y1 | 200,000 compounds, 1% hits | inhibition, % at 3.6 µM | P25929 | HEK293-CNG Y1 cells, membrane potential fluorescence; NPY at EC95, then isoproterenol;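 active = inhibition above the campaign mean inhibition of all tested compounds plus 3 SD, cut at about 20% in these data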;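 note: 0% = DMSO wells given NPY plus isoproterenol and 100% = isoproterenol alone without NPY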
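Assay system: HEK293 Y1/CNG channel cell line; Doses: single compound dose of 3.6 µM, 0.4% DMSO; Timing: dye 3 h, compound 60 min room temperature, stimulation 45 min; Technique: Membrane-potential fluorescent dye readout; Measure: % inhibition of NPY effect.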
NPY-Y2 PAM-ag = human NPY-Y2 potentiation or agonism, primary screen; cells expressing NPY-Y2, potentiator/agonist read-out; activation, % at 3.6 µM; 220,000 compounds, 0.45% hits; P49146; in the data active = activation above about 27%;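 note: cells stimulated with NPY near EC25 plus isoproterenol at EC100; 0% = vehicle plus submaximal agonist and 100% = vehicle plus saturating agonist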
Target sequence (P49146 whole entry, looked up): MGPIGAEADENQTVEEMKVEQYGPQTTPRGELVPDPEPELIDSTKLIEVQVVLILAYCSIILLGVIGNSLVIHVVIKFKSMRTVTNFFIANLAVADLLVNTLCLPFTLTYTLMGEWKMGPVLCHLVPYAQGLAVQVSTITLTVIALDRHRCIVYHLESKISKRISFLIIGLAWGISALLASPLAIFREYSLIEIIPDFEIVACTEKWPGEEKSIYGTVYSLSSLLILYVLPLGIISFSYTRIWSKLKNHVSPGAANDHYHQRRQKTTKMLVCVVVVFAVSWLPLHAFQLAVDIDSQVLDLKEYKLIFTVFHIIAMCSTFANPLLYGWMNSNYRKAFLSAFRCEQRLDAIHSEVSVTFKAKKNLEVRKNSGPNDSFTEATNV
NPY Y2 blocker = NPY-Y2 (human) receptor antagonism; P49146; NPY-Y2 expressing cells, antagonist mode; inhibition, % at 2.7 µM; 140,000 compounds, 0.99% hits; AID 793; in the data active = inhibition above about 17%;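 note: 0% = vehicle with agonist challenge and 100% = reference antagonist with challenge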
S1P4 antag = human S1P4 receptor antagonism. S1P4-expressing cells, antagonist mode, reporter read-out. inhibition, % at 4.98 µM. O95977. 220,000 compounds, 0.26% hits; in the data active = inhibition above about 29%;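 note: 0% = wells stimulated with agonist and 100% = vehicle wells without agonist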
S1P4 agonist = activates the human S1P4 receptor; 220,000 compounds, 0.35% hits; activation, % at 4.98 µM; AID 1509; S1P4-expressing cell line, agonist reporter assay; in the data active = activation above about 11%;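 note: 0% = DMSO vehicle and 100% = reference agonist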
* = called active by the depositor; x = not tested or not shown; ! = a repeat was not active. The list is not random: actives were taken first. Their share in the collection is about 2.4%.

SMILES	NPY-Y1 PAM-ag	NPY Y1 blocker	NPY-Y2 PAM-ag	NPY Y2 blocker	S1P4 antag	S1P4 agonist
c1ccc(CN2c3ccccc3-c3nc4ccccc4n3C2c2ccccn2)cc1 (configuration not stated)	-17.4	37.5*	-9.5	19.3*	2.6	-1.4
O=C(Cc1ccc(Br)cc1)Nc1ncc([N+](=O)[O-])s1	49.7*	x	62.5*	x	6.0	0.7
Cc1ccc(OCCC(=O)Nc2ccc(C)c(F)c2)cc1	-16.8	9.1	-21.4	x	-6.6	1.9
CN(C)C(CNS(=O)(=O)c1ccc(F)cc1)c1cccnc1 (configuration not stated)	-0.1	11.0	-4.9	-0.6	-5.2	3.0
CCCc1nc2ccccc2c(C(=O)OC(C)C(=O)NCc2ccc3c(c2)OCO3)c1CC (configuration not stated)	-25.8	25.1*	-2.0	19.3*	-23.2	-2.5
CCOC(=O)Cc1csc(NC(=O)CC)n1	-6.8	-1.1	6.2	2.1	-11.1	1.1
Cc1nc2ccc(NC(=O)c3cc([N+](=O)[O-])cc([N+](=O)[O-])c3Cl)cc2s1	11.0	-1.1	17.4	-0.1	66.1*	6.0
N=c1n(Cc2ccccc2)c2ccccc2n1CC(O)COc1ccc(Cl)cc1Cl (configuration not stated)	-22.7	8.4	-16.2	x	-5.8	-0.9
c1cc2c3c(cccc3c1)NC1(CCC3(CC1)Nc1cccc4cccc(c14)N3)N2	60.5*	x	56.1*	x	21.0	-0.8
COc1ccc(C2CC(c3ccccc3)=NN2C(=O)COC(=O)c2cccnc2)cc1 (configuration not stated)	15.8	4.4	-9.0	-0.9	-12.8	-2.0
COc1ccc(C(=O)CSc2nnc(-c3ccccc3)o2)cc1	-2.3	7.7	2.0	6.0	0.9	-0.5
O=C(Nc1nnc(-c2ccco2)o1)c1ccc(Cl)cc1	1.1	-0.4	-12.7	x	-20.6	-0.6
COc1ccc(CCC(=O)N2CCN(C3CCCCC3)CC2)cc1	-18.3	10.0	-0.8	8.8	-33.9	3.1
CCc1ccc(/C=C2\Oc3ccc(C(=O)OC)cc3C2=O)cc1	6.7	11.6	9.0	2.9	-19.0	1.9
CCN(CC)C(=O)c1cc2c(=O)oc3ccccc3c2s1	68.7*	0.1	57.9*	2.5	0.2	-3.1
CN(c1cccc(Cl)c1)S(=O)(=O)c1cccc(C(=O)Nc2nc3ccccc3[nH]2)c1	-63.5	29.6*	-9.5	26.8*	11.1	-1.4
Cc1ccc(S(=O)(=O)N2CCN(CCO)CC2)cc1-c1nnc2c3ccccc3c(C)nn12	-39.7	11.4	-28.4	57.0*	-2.0	2.0
CCC(=O)Nc1nc2nc(-c3ccccc3)cc(=O)n2[nH]1	19.8	x	-3.4	x	-12.7	-0.1
COc1ccc(-c2nnc(SCc3ncc(-c4ccccc4)o3)o2)cc1	-23.6	20.8*	-24.9	20.9*	0.3	1.1
Cc1ccn2c(Nc3ccccc3C)c(-c3ccccn3)nc2c1	40.9*	-3.3	30.3*	x	5.4	0.2
CN(C)CCCN1C(=O)c2cccc3c([N+](=O)[O-])ccc(c23)C1=O	-1.2	1.8	14.0	4.1	91.7*	3.5
CC(C)CN1CCN(Cc2cccn2-c2cccnc2)CC1CCO (configuration not stated)	2.5	3.7	4.9	x	-18.8	1.5
O=c1c2cc(NC(=S)NCc3ccccn3)ccc2nc2n1CCCCC2	-0.8	-3.7	-0.7	x	-10.6	-1.1
Cc1cc(Nc2cccc(F)c2)nc(-c2ccccc2O)n1	39.8*	-9.5	42.4*	-5.4	-4.6	0.1
COc1cc(NC(=O)CN2CCN(c3ccccc3F)CC2)cc(OC)c1	-10.4	-0.4	2.2	3.5	-14.0	-0.7
SMILES	NPY-Y1 PAM-ag	NPY Y1 blocker	NPY-Y2 PAM-ag	NPY Y2 blocker	S1P4 antag	S1P4 agonist
CCN1/C(=C/C=C/c2oc3ccc(-c4ccccc4)cc3[n+]2CC)Oc2ccc(-c3ccccc3)cc21	-31.1	21.6*	3.3	x	9.7	0.6
Nc1c(-c2ccc(Cl)cc2)cnn1-c1cccc(C(F)(F)F)c1	15.8	0.0	25.5	3.2	-11.3	1.1
Cc1ccc(COc2ccc(Br)cc2/C=N/O)cc1	-22.0	14.1	-25.2	15.2	-8.2	6.7
CCOC(=O)CCSCC(=O)Nc1cc(C)on1	-7.6	6.7	-3.4	-1.0	-2.8	1.6
C=CCc1ccccc1OCC(O)CN1CCN(c2ccccc2OC)CC1 (configuration not stated)	112.1*	-15.2	102.4*	4.4	1.3	0.6
C1CCC(Nc2nnnn2C2CCCCC2)CC1	13.5	8.3	13.9	-2.1	5.1	-2.2
COc1ccc(CN(CCN(C)C)Cc2ccccc2)c(OC)c1	-17.4	22.8*	-13.6	20.4*	-3.6	-1.4
Cc1ccc(C)c(N(CC(=O)NC2CCCC2)C(=O)c2oc(C(C)(C)C)cc2C)c1	-3.3	27.1*	0.5	19.6*	0.6	0.9
COn1c(SCc2cccc(Cl)c2)nc2ccccc2c1=O	-56.0	21.9*	-4.6	17.3*	-17.9	0.6
Cc1ccccc1Oc1cc(NC(=O)CCCn2nc(C)c([N+](=O)[O-])c2C)cc([N+](=O)[O-])c1	16.2	-5.5	22.3	0.6	-15.3	0.2
N=c1oc2cc(O)ccc2cc1C(=O)Nc1ccccn1	-1.5	10.9	3.8	x	-52.3	73.7*
CCOc1ccc(/C=C/[N+](=O)[O-])c2ccccc12	-14.6	32.1*	-10.7	27.4*	24.8	3.4
C=CCc1ccccc1OCC(CN1CCCCC1)OC(C)=O (configuration not stated)	111.8*	-17.5	104.0*	2.6	-0.9	2.7
OC(COc1ccccc1Cl)CN1CCN(CC(O)COc2ccccc2Cl)CC1 (configuration not stated)	85.8*	-14.5	48.2*	3.6	5.2	-0.2
O=S(=O)(NC1CCCCC1Oc1ccccc1)c1ccc(Cl)cc1 (configuration not stated)	-21.2	0.2	5.5	4.1	-16.7	-1.0
Cc1ccc(/C(=N/Nc2nc3ccccc3s2)C2=C(O)c3ccccc3C2=O)cc1	-3.2	20.3*	-9.3	x	3.5	-0.5
CC1=CC(C)(C)N(C(=O)CSc2nnc(N)s2)c2c(C)cc(C)cc21	69.6*	7.4	24.3	2.1	0.3	-0.9
COc1ccc(/C=C/C(=O)OCc2cc(=O)n3c(n2)sc2ccccc23)cc1	-1.5	-2.1	-1.7	7.2	7.8	0.5
Cn1cnnc1SCc1ccc(C(=O)N=Nc2c(O)n(Cc3ccc(Cl)cc3)c3ccccc23)cc1	47.3*	-7.9	46.1*	-1.9	-5.0	0.3
Cc1ccccc1Nc1c(-c2cccnc2)nc2ccccn12	41.5	x	33.8	x	12.1	1.4
CCCCCCCCC(=O)NC(NC(=S)N1CCOCC1)C(Cl)(Cl)Cl (configuration not stated)	19.5	9.2	-8.4	14.5	-2.6	-0.7
Cc1ccccc1Nc1c(-c2ccccn2)nc2ccccn12	34.6*	6.0	34.6*	x	-1.4	-1.3
O=C(NCc1ccccc1)Nc1cccn(Cc2ccccc2)c1=O	2.5	6.0	7.0	0.2	-6.8	-0.7

High-throughput results as filed in PubChem BioAssay.
